Test results as given in ChEMBL document CHEMBL3804769, “Antibacterial Diamines Targeting Bacterial Membranes” (J Med Chem, 2016).
Converted amounts (≈) assume the structure as drawn. The source made the active and inactive calls. The rule behind the calls is not given here.

Assays:
Staphylococcus aureus [1] = assay: Antibacterial activity against Staphylococcus aureus RN4220 ATCC 35556 incubated overnight by microbroth dilution method; type: functional
Method in brief: (§1)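 Bacteria grown in LB medium. CLSI microbroth dilution in 96-well plates, overnight at 37 °C without shaking. MIC99 taken as the lowest concentration giving complete growth inhibition. Three independent determinations, reported as mean ± SD.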

Pseudomonas aeruginosa [2] = assay: Antibacterial activity against Pseudomonas aeruginosa PAO1 ATCC 47085 incubated overnight by microbroth dilution method; type: functional; method in brief: as §1
Escherichia coli = assay: Antibacterial activity against Escherichia coli ANS1 incubated overnight by microbroth dilution method; type: functional; method in brief: as §1
Staphylococcus aureus [3] = assay: Bactericidal activity against Staphylococcus aureus RN4220 ATCC 35556 in exponential-phase assessed as reduction in bacterial burden at 4 times MIC99 after 2 to 6 hrs by time-kill assay; type: functional, organism-based
Method in brief: (§2)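 Overnight cultures washed and resuspended in PBS, then diluted 100-fold into LB (exponential-phase model) or into 1% PBS (stationary-phase model). Test agent added at 4× MIC99. Incubated at 37 °C with shaking at 200 rpm. CFU counted on LB agar at 0, 2, 4 and 6 h.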

Staphylococcus aureus [4] = assay: Bactericidal activity against Staphylococcus aureus RN4220 ATCC 35556 in stationary-phase assessed as reduction in bacterial burden at 4 times MIC99 after 2 to 6 hrs by time-kill assay; type: functional, organism-based; method in brief: as §2
Pseudomonas aeruginosa [5] = assay: Bactericidal activity against Pseudomonas aeruginosa PAO1 ATCC 47085 in exponential-phase assessed as reduction in bacterial burden at 4 times MIC99 upto 6 hrs by time-kill assay; type: functional; method in brief: as §2
Pseudomonas aeruginosa [6] = assay: Bactericidal activity against Pseudomonas aeruginosa PAO1 ATCC 47085 in stationary-phase assessed as reduction in bacterial burden at 4 times MIC99 after 4 hrs by time-kill assay; type: functional, organism-based; method in brief: as §2
Pseudomonas aeruginosa [7] = assay: Antibacterial activity against Pseudomonas aeruginosa PAO1 ATCC 47085 assessed as increase in outer membrane permeability at 4 times MIC99 by fluorescent probe 1-N-phenylnaphthylamine based fluorescence assay; type: functional, organism-based
Method in brief: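 P. aeruginosa PAO1 from a culture at OD600 ~0.5, washed and resuspended in 5 mM HEPES pH 7.2. NPN added to 10 μM final and sodium azide to 10 mM final, then 30 min at room temperature in darkness. Compound added at 4× or 1× MIC99 and NPN fluorescence recorded continuously (ex 350/em 420 nm). Gentamicin at 4× MIC99 as positive control. Three independent experiments.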

Caenorhabditis elegans [8] = assay: Toxicity in Caenorhabditis elegans N2 assessed as effect on viable eggs production treated at high concentration; type: organism-based; conditions: in vivo
Method in brief: (§3)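 C. elegans N2 kept on NGM agar at 22 °C. Compound mixed into molten NGM agar at 64 μg/mL. L4 adults, L1 juveniles and synchronized eggs transferred onto test plates and held at 22 °C for 96 h. Death, development and egg production checked every 12 h.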

Caenorhabditis elegans [9] = assay: Toxicity in juvenile L1 stage of Caenorhabditis elegans N2 assessed as nematode death at 64 ug/ml incubated for 96 hrs measured every 12 hrs; type: organism-based; conditions: in vivo; method in brief: as §3
Staphylococcus aureus [10] = assay: Bactericidal activity against Staphylococcus aureus RN4220 ATCC 35556 assessed as reduction in bacterial burden; type: functional, organism-based
Method in brief: (§4)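 Overnight LB cultures of RN4220 or PAO1 washed and resuspended in PBS, then diluted 100-fold into LB (exponential phase) or 1% PBS (stationary phase). Compound added at 4× MIC99, and cultures shaken at 200 rpm at 37 °C. Viable counts taken by dilution plating on LB agar at 0, 2, 4 and 6 h.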

Pseudomonas aeruginosa [11] = assay: Bactericidal activity against Pseudomonas aeruginosa PAO1 ATCC 47085 assessed as reduction in bacterial burden; type: functional, organism-based; method in brief: as §4
Pseudomonas aeruginosa [12] = assay: Antibiofilm activity against Pseudomonas aeruginosa PAO1 ATCC 47085 at < 1024 ug/ml after 24 hrs by crystal violet staining-based spectrophotometry; type: functional, organism-based
Method in brief: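 PAO1 grown 2 h in LB at 37 °C with shaking, then diluted 1:1000 in 10% LB-PBS to 3 × 10⁵ CFU/mL and mixed with serially diluted compound. Biofilms grown on peg lids 24 h at 37 °C, static. Pegs washed, stained with 0.1% crystal violet for 15 min, dye eluted in 95% ethanol and read at 600 nm. Control was 10% LB-PBS.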

Staphylococcus aureus [13] = assay: Bactericidal activity against Staphylococcus aureus RN4220 ATCC 35556 in stationary-phase assessed as reduction in bacterial burden at 4 times MIC99 after 4 hrs by time-kill assay; type: functional; method in brief: as §4
Pseudomonas aeruginosa [14] = assay: Antibiofilm activity against Pseudomonas aeruginosa PAO1 ATCC 47085 after 24 hrs by crystal violet staining-based spectrophotometry; type: functional, organism-based
Method in brief: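 PAO1 grown 2 h in LB at 37 °C with shaking, then diluted 1:1000 in 10% LB-PBS to 3 × 10⁵ CFU/mL. Inoculum mixed with serially diluted compound under pegged lids and incubated 24 h at 37 °C static. Peg biofilms washed, stained 15 min with 0.1% crystal violet, and dye eluted in 95% ethanol and read at 600 nm.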

NCCCNCCCCNCCCN [SPERMINE]
MIC99 (Staphylococcus aureus [1]): > 512 µg/mL
MIC99 (Pseudomonas aeruginosa [2]): > 512 µg/mL
MIC99 (Escherichia coli): > 512 µg/mL

CC1(C)S[C@@H]2[C@H](NC(=O)[C@H](N)c3ccccc3)C(=O)N2[C@H]1C(=O)O [AMPICILLIN]
MIC99 (Staphylococcus aureus [1]): 0.125 µg/mL (≈ 0.358 µM)
MIC99 (Pseudomonas aeruginosa [2]): 128 µg/mL (≈ 366 µM)
Activity (Staphylococcus aureus [3]): Active
Activity (Staphylococcus aureus [4]): inactive
Activity (Pseudomonas aeruginosa [5]): inactive
Activity (Pseudomonas aeruginosa [6]): inactive

O=C(NCCCCCCCCCCCCNC(=O)NCC(c1ccccc1)c1ccccc1)NCC(c1ccccc1)c1ccccc1
MIC99 (Staphylococcus aureus [1]): > 256 µg/mL
MIC99 (Pseudomonas aeruginosa [2]): > 256 µg/mL
MIC99 (Escherichia coli): > 256 µg/mL

Cl.Cl.S=C(NCCCNCCCCCNCCCNC(=S)NCCC(c1ccccc1)c1ccccc1)NCCC(c1ccccc1)c1ccccc1
MIC99 (Staphylococcus aureus [1]): 9.3 µg/mL
MIC99 (Pseudomonas aeruginosa [2]): 32 µg/mL
MIC99 (Escherichia coli): 10 µg/mL

Cl.Cl.O=C(NCCCNCCCCCNCCCNC(=O)NCc1ccccc1)NCc1ccccc1
MIC99 (Staphylococcus aureus [1]): 107 µg/mL
MIC99 (Pseudomonas aeruginosa [2]): 213 µg/mL
MIC99 (Escherichia coli): 64 µg/mL

Cl.Cl.O=C(NCCCNCCCCCNCCCNC(=O)NCCC(c1ccccc1)c1ccccc1)NCCC(c1ccccc1)c1ccccc1
MIC99 (Staphylococcus aureus [1]): 13.3 µg/mL
MIC99 (Pseudomonas aeruginosa [2]): 26.7 µg/mL
MIC99 (Escherichia coli): 6 µg/mL

Cl.Cl.O=C(NCCCNCCCCCNCCCNC(=O)NC(c1ccccc1)c1ccccc1)NC(c1ccccc1)c1ccccc1
MIC99 (Staphylococcus aureus [1]): 10.7 µg/mL
MIC99 (Pseudomonas aeruginosa [2]): 13.3 µg/mL
MIC99 (Escherichia coli): 6 µg/mL

Cl.Cl.S=C(NCCCNCCCCCNCCCNC(=S)NC(c1ccccc1)c1ccccc1)NC(c1ccccc1)c1ccccc1
MIC99 (Staphylococcus aureus [1]): 6.7 µg/mL
MIC99 (Pseudomonas aeruginosa [2]): 13.3 µg/mL
MIC99 (Escherichia coli): 6 µg/mL

NCCCCNCCCN [SPERMIDINE]
MIC99 (Staphylococcus aureus [1]): > 512 µg/mL
MIC99 (Pseudomonas aeruginosa [2]): > 512 µg/mL
MIC99 (Escherichia coli): > 512 µg/mL

Cl.Cl.O=C(NCCCNCCCCCNCCCNC(=O)Nc1ccccc1)Nc1ccccc1
MIC99 (Staphylococcus aureus [1]): > 256 µg/mL
MIC99 (Pseudomonas aeruginosa [2]): > 256 µg/mL
MIC99 (Escherichia coli): > 256 µg/mL

GENTAMICIN [listing 1 of 2 here]
Activity (Pseudomonas aeruginosa [7]): Active

O=c1[nH]cc(F)c(=O)[nH]1 [FLUOROURACIL]
Activity (Caenorhabditis elegans [8]): Toxic
Activity (Caenorhabditis elegans [9]): Toxic

O=[N+]([O-])c1ccc(O)c([N+](=O)[O-])c1
Activity (Staphylococcus aureus [10]): Active
Activity (Pseudomonas aeruginosa [11]): Active

GENTAMICIN [listing 2 of 2 here]
Activity (Caenorhabditis elegans [8]): Toxic
Activity (Caenorhabditis elegans [9]): Toxic

NC[C@H]1O[C@H](O[C@H]2[C@H](O)[C@@H](O[C@H]3O[C@H](CO)[C@@H](O)[C@H](N)[C@H]3O)[C@H](N)C[C@@H]2N)[C@H](O)[C@@H](O)[C@@H]1O [KANAMYCIN]
MIC99 (Staphylococcus aureus [1]): 8 µg/mL (≈ 16.5 µM)
MIC99 (Pseudomonas aeruginosa [2]): 32 µg/mL (≈ 66 µM)
MIC99 (Escherichia coli): 8 µg/mL (≈ 16.5 µM)
Activity (Pseudomonas aeruginosa [12]): inactive
Activity (Staphylococcus aureus [3]): Active
Activity (Staphylococcus aureus [4]): inactive
Activity (Pseudomonas aeruginosa [5]): inactive
Activity (Pseudomonas aeruginosa [6]): inactive

Cl.Cl.S=C(NCCCNCCCCCNCCCNC(=S)NCc1ccccc1)NCc1ccccc1
MIC99 (Staphylococcus aureus [1]): 32 µg/mL
MIC99 (Pseudomonas aeruginosa [2]): 256 µg/mL
MIC99 (Escherichia coli): 32 µg/mL

CCn1cc(C(=O)O)c(=O)c2cc(F)c(N3CCNCC3)cc21 [NORFLOXACIN]
MIC99 (Staphylococcus aureus [1]): 0.5 µg/mL (≈ 1.57 µM)
MIC99 (Pseudomonas aeruginosa [2]): 0.5 µg/mL (≈ 1.57 µM)
MIC99 (Escherichia coli): 0.25 µg/mL (≈ 0.783 µM)
Activity (Staphylococcus aureus [3]): Active
Activity (Staphylococcus aureus [4]): inactive
Activity (Staphylococcus aureus [13]): 2 deltalog10CFU/ml
Activity (Pseudomonas aeruginosa [5]): 4 deltalog10CFU/ml
Activity (Pseudomonas aeruginosa [14]): Active

O=C(NCCCCCCCCCCCCNC(=O)NC(c1ccccc1)c1ccccc1)NC(c1ccccc1)c1ccccc1
MIC99 (Staphylococcus aureus [1]): > 256 µg/mL
MIC99 (Pseudomonas aeruginosa [2]): > 256 µg/mL
MIC99 (Escherichia coli): > 256 µg/mL

S=C(NCCCCCCCCCCCCNC(=S)NC(c1ccccc1)c1ccccc1)NC(c1ccccc1)c1ccccc1
MIC99 (Staphylococcus aureus [1]): > 256 µg/mL
MIC99 (Pseudomonas aeruginosa [2]): > 256 µg/mL
MIC99 (Escherichia coli): > 256 µg/mL

CN(C)[C@@H]1C(O)=C(C(N)=O)C(=O)[C@@]2(O)C(O)=C3C(=O)c4c(O)cccc4[C@@](C)(O)[C@H]3C[C@@H]12
Activity (Pseudomonas aeruginosa [14]): Active

S=C(NCCCNCCCCNCCCNC(=S)NC(c1ccccc1)c1ccccc1)NC(c1ccccc1)c1ccccc1
MIC99 (Staphylococcus aureus [1]): 3.8 µg/mL (≈ 5.82 µM)
MIC99 (Pseudomonas aeruginosa [2]): 10.4 µg/mL (≈ 15.9 µM)
MIC99 (Escherichia coli): 6.2 µg/mL (≈ 9.49 µM)

S=C(NCCCNCCCCNCCCNC(=S)NCCC(c1ccccc1)c1ccccc1)NCCC(c1ccccc1)c1ccccc1
MIC99 (Staphylococcus aureus [1]): 4.9 µg/mL (≈ 6.91 µM)
MIC99 (Pseudomonas aeruginosa [2]): 29.2 µg/mL (≈ 41.2 µM)
MIC99 (Escherichia coli): 10.4 µg/mL (≈ 14.7 µM)

COLISTIN
MIC99 (Staphylococcus aureus [1]): > 16 µg/mL
MIC99 (Pseudomonas aeruginosa [2]): < 0.125 µg/mL
Activity (Staphylococcus aureus [10]): Active
Activity (Pseudomonas aeruginosa [11]): Active

Cl.Cl.O=C(NCCCNCCCCCNCCCNC(=O)NCC(c1ccccc1)c1ccccc1)NCC(c1ccccc1)c1ccccc1
MIC99 (Staphylococcus aureus [1]): 18.7 µg/mL
MIC99 (Pseudomonas aeruginosa [2]): 26.7 µg/mL
MIC99 (Escherichia coli): 4 µg/mL

O=C(NCCCCCCCCCCCNC(=O)NCCC(c1ccccc1)c1ccccc1)NCCC(c1ccccc1)c1ccccc1
MIC99 (Staphylococcus aureus [1]): > 256 µg/mL
MIC99 (Pseudomonas aeruginosa [2]): > 256 µg/mL
MIC99 (Escherichia coli): > 256 µg/mL

O=C(NCCCNCCCCNCCCNC(=O)NCC(c1ccccc1)c1ccccc1)NCC(c1ccccc1)c1ccccc1
MIC99 (Staphylococcus aureus [1]): 11.3 µg/mL (≈ 17.4 µM)
MIC99 (Pseudomonas aeruginosa [2]): 18.6 µg/mL (≈ 28.7 µM)
MIC99 (Escherichia coli): 4.4 µg/mL (≈ 6.78 µM)
